The inhibition is the share of the control response that was lost under treatment.

Consider nine compounds from ChEMBL document CHEMBL5346929, “Designed switch from covalent to non-covalent inhibitors of carboxylesterase Notum activity” (Eur J Med Chem, 2023).

The structures appear in SMILES notation.

Data set [1] concerns the target T1, Palmitoleoyl-protein carboxylesterase NOTUM (Homo sapiens, UniProt Q6P988).
T1 sequence (Q6P988 whole entry): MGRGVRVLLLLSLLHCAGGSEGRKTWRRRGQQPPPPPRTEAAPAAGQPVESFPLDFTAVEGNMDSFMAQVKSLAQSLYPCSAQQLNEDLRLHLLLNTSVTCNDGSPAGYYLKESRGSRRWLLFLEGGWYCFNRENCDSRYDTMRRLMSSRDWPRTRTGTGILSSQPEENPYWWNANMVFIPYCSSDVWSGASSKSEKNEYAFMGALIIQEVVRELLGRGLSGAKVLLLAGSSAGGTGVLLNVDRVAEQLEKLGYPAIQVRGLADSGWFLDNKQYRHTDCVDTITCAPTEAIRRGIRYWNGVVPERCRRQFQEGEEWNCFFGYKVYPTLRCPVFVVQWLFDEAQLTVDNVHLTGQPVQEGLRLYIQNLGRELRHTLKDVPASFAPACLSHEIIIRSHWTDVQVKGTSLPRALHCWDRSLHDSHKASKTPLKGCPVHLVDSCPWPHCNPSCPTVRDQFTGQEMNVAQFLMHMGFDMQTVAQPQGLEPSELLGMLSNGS
Description: Inhibition of human recombinant Notum (81 to T451 residues) expressed in HEK293S cells using OPTS as substrate incubated for 40 mins by microplate reader analysis.

Data set [2] concerns the target T1, Palmitoleoyl-protein carboxylesterase NOTUM. Description: Inhibition of human recombinant Notum (81 to T451 residues) expressed in HEK293S cells using OPTS as substrate at 10 uM incubated for 40 mins by microplate reader analysis relative to control. Put shortly:
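Biochemical assay with the Notum 81–451 C330S construct and the synthetic fluorescent substrate OPTS.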

Data set [3] concerns liver microsomes (Mus musculus). Description: Metabolic stability in mouse liver microsome assessed as intrinsic clearance measured upto 60 mins by LC-MS/MS analysis. The following applies: read-out: CLH.

Take `CC(=O)n1cnc2ccccc21`: the IC50 result in data set [1] was “Not Active”. For the same compound, the inhibition at 10 µM in data set [2] was less than 20%.
As to `CC(=O)N1CCc2cc(C#N)ccc21`, the inhibition at 10 µM in data set [2] is 20%.
For the compound `CCN1CCc2c(Cl)cccc21`, the inhibition at 10 µM in data set [2] was determined as 20%.
`CC(=O)N1CCS(=O)(=O)c2ccccc21`: the inhibition at 10 µM in data set [2] was 20%.
Regarding `CC(=O)N1CCC(c2ccccc2)C1` (stereo unspecified), the IC50 entry in data set [1] is given as “Not Active”. In addition, the inhibition at 10 µM in data set [2] is less than 20%.
With `O=C1CCC2Cc3ccccc3N12` (racemic), the microsomal CLint in data set [3] was determined as 74 µL/min/mg.
Take `CC(=O)N(C)c1ccccc1C`: in data set [2], the inhibition at 10 µM was 20%.
On to `O=C1CCCN1c1ccccc1`, for which, in data set [2], the inhibition at 10 µM came to 20%.
Consider `CC(=O)n1ncc2ccccc21`, for which, in data set [2], the inhibition at 10 µM came out at 20%.
